From ChEMBL document CHEMBL1129264, “Mercaptoacyl dipeptides as orally active dual inhibitors of angiotensin-converting enzyme and neutral endopeptidase” (1996)
One block for each molecule: values may come before it.

Legend:
[1] = target: T1, Angiotensin-converting enzyme (Rattus norvegicus) (UniProt P47820); experiment: Compound was tested for plasma inhibition of Angiotensin I converting enzyme activity in the conscious rat. Expressed as Inhibition of AI pressor response at 4 hr at a dose of 12.4 mg/kg po; assay type: organism-based; design: dose 12.4 mg/kg
T1 sequence (whole entry): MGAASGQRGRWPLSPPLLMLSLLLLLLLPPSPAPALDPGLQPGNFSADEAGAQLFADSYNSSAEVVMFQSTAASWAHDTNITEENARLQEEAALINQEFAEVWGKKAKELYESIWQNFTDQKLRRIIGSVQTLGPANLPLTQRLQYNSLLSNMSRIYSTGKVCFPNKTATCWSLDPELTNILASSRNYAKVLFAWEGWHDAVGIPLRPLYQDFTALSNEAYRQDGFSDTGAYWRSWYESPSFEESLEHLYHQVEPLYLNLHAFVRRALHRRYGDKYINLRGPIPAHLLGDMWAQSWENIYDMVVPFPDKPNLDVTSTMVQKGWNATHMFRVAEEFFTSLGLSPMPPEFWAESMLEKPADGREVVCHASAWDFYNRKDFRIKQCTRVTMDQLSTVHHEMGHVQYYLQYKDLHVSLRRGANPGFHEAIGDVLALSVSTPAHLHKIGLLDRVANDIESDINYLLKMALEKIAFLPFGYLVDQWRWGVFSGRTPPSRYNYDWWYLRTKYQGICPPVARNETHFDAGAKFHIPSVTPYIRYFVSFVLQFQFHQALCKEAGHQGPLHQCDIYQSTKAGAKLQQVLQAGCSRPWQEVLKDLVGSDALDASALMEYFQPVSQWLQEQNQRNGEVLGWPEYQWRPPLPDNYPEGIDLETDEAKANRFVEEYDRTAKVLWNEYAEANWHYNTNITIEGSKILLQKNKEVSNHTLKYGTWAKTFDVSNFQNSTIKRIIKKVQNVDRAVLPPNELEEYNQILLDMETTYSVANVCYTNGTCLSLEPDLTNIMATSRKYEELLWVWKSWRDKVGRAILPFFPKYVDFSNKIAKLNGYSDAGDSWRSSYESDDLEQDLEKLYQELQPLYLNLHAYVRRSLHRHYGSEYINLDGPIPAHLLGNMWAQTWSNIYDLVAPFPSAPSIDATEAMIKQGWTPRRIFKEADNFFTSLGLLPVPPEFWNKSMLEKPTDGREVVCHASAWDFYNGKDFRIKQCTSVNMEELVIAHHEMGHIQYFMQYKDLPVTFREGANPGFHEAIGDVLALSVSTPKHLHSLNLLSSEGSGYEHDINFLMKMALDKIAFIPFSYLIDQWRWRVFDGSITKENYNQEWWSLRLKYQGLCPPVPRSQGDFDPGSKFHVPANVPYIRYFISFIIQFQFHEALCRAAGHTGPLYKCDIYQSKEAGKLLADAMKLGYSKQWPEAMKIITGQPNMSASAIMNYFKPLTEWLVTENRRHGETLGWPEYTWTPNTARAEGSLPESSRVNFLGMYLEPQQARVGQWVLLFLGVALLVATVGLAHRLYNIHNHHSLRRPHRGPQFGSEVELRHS
How it was run: (§1)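 Male conscious normotensive Sprague-Dawley rats (275-390 g), given femoral arterial and venous catheters under methohexital sodium (75 mg/kg ip) anesthesia. Next day, pressor responses to three angiotensin-I challenges (300 ng/kg iv) recorded by direct arterial pressure. Compound then dosed orally, and AI challenge repeated at set times. Each post-dose response compared with the mean of the three baseline responses, giving % inhibition.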

[2] = system: Rattus norvegicus; experiment: Plasma ANF Concentration in the Conscious Rat at a dose of 12.4 (p.o.) mg/kg at 4 h; assay type: functional
How it was run: (§2)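 Male Sprague-Dawley rats (275-390 g) received femoral artery and vein catheters under ketamine (150 mg/kg)/acepromazine and recovered for 24 h, tethered, before study conscious. ratANF(99-126) was infused at 450 ng/kg/min iv for 5 h. Baseline blood was drawn at 60 min into the infusion, then compound was given po.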

[3] = target: T1, Angiotensin-converting enzyme (Rattus norvegicus); experiment: Compound was tested for plasma inhibition of Angiotensin I converting enzyme activity in the conscious rat. Expressed as Inhibition of AI pressor response at 6 hr at a dose of 12.4 mg/kg po; assay type: organism-based; design: dose 12.4 mg/kg
How it was run: (§3)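 Male conscious normotensive Sprague-Dawley rats (275-390 g), prepared under methohexital sodium (75 mg/kg ip) with femoral arterial and venous catheters. The next day, pressor responses to three angiotensin-I challenges (300 ng/kg iv) were recorded. Compound was then given orally and angiotensin-I challenges were repeated at set times. Percent inhibition is relative to the mean of the three baseline responses.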

[4] = target: T1, Angiotensin-converting enzyme (Rattus norvegicus); experiment: Compound was tested for plasma inhibition of Angiotensin I converting enzyme activity in the conscious rat. Expressed as Inhibition of AI pressor response at 2 hr at a dose of 12.4 mg/kg po; assay type: organism-based; design: dose 12.4 mg/kg; how it was run: as §1
[5] = target: T1, Angiotensin-converting enzyme (Rattus norvegicus); experiment: Compound was tested for plasma inhibition of Angiotensin I converting enzyme activity in the conscious rat. Expressed as Inhibition of AI pressor response at 1 hr at a dose of 12.4 mg/kg po; assay type: organism-based; design: dose 12.4 mg/kg; how it was run: as §1
[6] = system: Rattus norvegicus; experiment: Plasma ANF Concentration in the Conscious Rat at a dose of 12.4 (p.o.) mg/kg at 0.5 h; assay type: functional; how it was run: as §2
[7] = system: Rattus norvegicus; experiment: Plasma ANF Concentration in the Conscious Rat at a dose of 12.4 (p.o.) mg/kg at 1 h; assay type: functional; how it was run: as §2
[8] = system: Rattus norvegicus; experiment: Plasma ANF Concentration in the Conscious Rat at a dose of 12.4 (p.o.) mg/kg at 2 h; assay type: functional; how it was run: as §2
[9] = target: T1, Angiotensin-converting enzyme (Rattus norvegicus); experiment: Compound was tested for plasma inhibition of Angiotensin I converting enzyme activity in the conscious rat. Expressed as Inhibition of AI pressor response at 6 hr at a dose of 12.7 mg/kg po; assay type: organism-based; design: dose 12.7 mg/kg; how it was run: as §3
[10] = target: T1, Angiotensin-converting enzyme (Rattus norvegicus); experiment: Compound was tested for plasma inhibition of Angiotensin I converting enzyme activity in the conscious rat. Expressed as Inhibition of AI pressor response at 1 hr at a dose of 12.7 mg/kg po; assay type: organism-based; design: dose 12.7 mg/kg; how it was run: as §1
[11] = system: Rattus norvegicus; experiment: Plasma ANF Concentration in the Conscious Rat at a dose of 12.7(po)mg/kg at 1 h; assay type: functional; how it was run: as §2
[12] = system: Rattus norvegicus; experiment: Plasma ANF Concentration in the Conscious Rat at a dose of 12.7(po)mg/kg at 0.5 h; assay type: functional; how it was run: as §2
[13] = target: T1, Angiotensin-converting enzyme (Rattus norvegicus); experiment: Compound was tested for plasma inhibition of Angiotensin I converting enzyme activity in the conscious rat. Expressed as Inhibition of AI pressor response at 2 hr at a dose of 12.7 mg/kg po; assay type: organism-based; design: dose 12.7 mg/kg; how it was run: as §1
[14] = target: T1, Angiotensin-converting enzyme (Rattus norvegicus); experiment: Compound was tested for plasma inhibition of Angiotensin I converting enzyme activity in the conscious rat. Expressed as Inhibition of AI pressor response at 4 hr at a dose of 12.7 mg/kg po; assay type: organism-based; design: dose 12.7 mg/kg; how it was run: as §1
[15] = system: Rattus norvegicus; experiment: Plasma ANF Concentration in the Conscious Rat at a dose of […]; assay type: functional; details: in the assay text read “12.7(po)mg/kg” for “12.4(po)mg/kg”; how it was run: as §2
[16] = system: Rattus norvegicus; experiment: Plasma ANF Concentration in the Conscious Rat at a dose of 12.7(po)mg/kg at 4 h; assay type: functional; how it was run: as §2
[17] = target: T1, Angiotensin-converting enzyme (Rattus norvegicus); experiment: Compound was tested for plasma inhibition of Angiotensin I converting enzyme activity in the conscious rat. Expressed as Inhibition of AI pressor response at 6 hr at a dose of 13.1 mg/kg po; assay type: organism-based; design: dose 13.1 mg/kg; how it was run: as §3
[18] = target: T1, Angiotensin-converting enzyme (Rattus norvegicus); experiment: Compound was tested for plasma inhibition of Angiotensin I converting enzyme activity in the conscious rat. Expressed as Inhibition of AI pressor response at 4 hr at a dose of 13.1 mg/kg po; assay type: organism-based; design: dose 13.1 mg/kg; how it was run: as §3
[19] = system: Rattus norvegicus; experiment: Plasma ANF Concentration in the Conscious Rat at a dose of 13.1(po)mg/kg at 1 h; assay type: functional; how it was run: as §2
[20] = target: T1, Angiotensin-converting enzyme (Rattus norvegicus); experiment: Compound was tested for plasma inhibition of Angiotensin I converting enzyme activity in the conscious rat. Expressed as Inhibition of AI pressor response at 2 hr at a dose of 13.1 mg/kg po; assay type: organism-based; design: dose 13.1 mg/kg; how it was run: as §1
[21] = system: Rattus norvegicus; experiment: Plasma ANF Concentration in the Conscious Rat at a dose of 13.1(po)mg/kg at 0.5 h; assay type: functional; how it was run: as §2
[22] = target: T1, Angiotensin-converting enzyme (Rattus norvegicus); experiment: Compound was tested for plasma inhibition of Angiotensin I converting enzyme activity in the conscious rat. Expressed as Inhibition of AI pressor response at 1 hr at a dose of 13.1 mg/kg po; assay type: organism-based; design: dose 13.1 mg/kg; how it was run: as §1
[23] = system: Rattus norvegicus; experiment: Plasma ANF Concentration in the Conscious Rat at a dose of 13.1(po)mg/kg at 2 h; assay type: functional; how it was run: as §2
[24] = system: Rattus norvegicus; experiment: Plasma ANF Concentration in the Conscious Rat at a dose of 13.1(po)mg/kg at 4 h; assay type: functional; how it was run: as §2

inhibition [1]: 70%
inhibition [3]: 72%
inhibition [4]: 78%
inhibition [5]: 76%
Compound: CCCCOC(=O)[C@H](Cc1ccc(O)cc1)NC(=O)C1(NC(=O)[C@H](SC(C)=O)C(C)C)CCCC1
Control [2]: 185%
Control [6]: 131%
Control [7]: 133%
Control [8]: 178%

inhibition [9]: 60%
inhibition [10]: 83%
inhibition [13]: 77%
inhibition [14]: 77%
Compound: CC(=O)S[C@@H](C(=O)NC1(C(=O)N[C@@H](Cc2ccc(O)cc2)C(=O)OCCC(C)C)CCCC1)C(C)C
Control [11]: 235%
Control [12]: 178%
Control [15]: 236%
Control [16]: 251%

inhibition [17]: 64%
inhibition [18]: 81%
inhibition [20]: 84%
inhibition [22]: 85%
Compound: COc1ccc(C[C@H](NC(=O)C2(NC(=O)[C@H](SC(C)=O)C(C)C)CCCC2)C(=O)OCc2ccccc2)cc1
Control [19]: 111%
Control [21]: 107%
Control [23]: 143%
Control [24]: 181%
